This note sets out measurements from ChEMBL document CHEMBL1137753, “Insecticidal heterolignans--tubuline polymerization inhibitors with activity against chewing pests” (Bioorg Med Chem, 2009).

The source made the active and inactive calls. Unless noted, the rule behind the calls is not given here.

The subject of data set [1] is Phaedon cochleariae. Description: Insecticidal activity against Phaedon cochleariae larvae in disk of Chinese cabbage leaf treated as spray. The format is functional, organism-based.
The subject of data set [2] is Spodoptera frugiperda. Nature of the data set: Insecticidal activity against Spodoptera frugiperda larvae in disk of maize leaf at 500 g/ha treated as spray. The data set is classed as functional, organism-based. In a few lines: (§1)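 The same acetone/DMF/emulsifier formulation, diluted in emulsifier-containing water, was sprayed onto maize leaf disks. Dried disks were infested with fall armyworm larvae and mortality was assessed after a set time. "+" denotes ≥80% larvae killed; n.a. denotes no larvae killed.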

In data set [3] the test system is Phaedon cochleariae. Nature of the data set: Insecticidal activity against Phaedon cochleariae larvae in disk of Chinese cabbage leaf at 20 g/ha treated as spray. The data set is classed as functional, organism-based. In a few lines: (§2)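 This was sprayed on Chinese cabbage leaf disks. Once dry, disks were infested with mustard beetle larvae and mortality was scored after a set time. "+" denotes ≥80% larvae killed; n.a. denotes none killed.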

The subject of data set [4] is Spodoptera frugiperda. Description: Insecticidal activity against Spodoptera frugiperda larvae in disk of maize leaf at 100 g/ha treated as spray. The format is functional, organism-based. In a few lines:
as §1

The test system of data set [5] is Spodoptera frugiperda. Description: Insecticidal activity against Spodoptera frugiperda larvae in disk of maize leaf treated as spray. The data set is classed as functional, organism-based.
For data set [6], the system named is Phaedon cochleariae. Description: Insecticidal activity against Phaedon cochleariae larvae in disk of Chinese cabbage leaf at 100 g/ha treated as spray. The data set is classed as functional, organism-based. In a few lines: as §2
In data set [7] the test system is Spodoptera frugiperda. Nature of the data set: Insecticidal activity against Spodoptera frugiperda larvae in disk of maize leaf at 4 g/ha treated as spray. The data set is classed as functional, organism-based. In a few lines:
as §1

In data set [8] the test system is CHO. Nature of the data set: Cytotoxicity against CHO cells assessed as chromatin condensation after 24 hrs by fluorescence microscopy. The format is cell-based, Cricetulus griseus. To be noted: chinese hamster.
Data set [9] concerns Sf9. Description: Cytotoxicity against Spodoptera frugiperda Sf9 cells assessed as chromatin condensation at 3 ppm after 48 hrs by fluorescence microscopy. The data set is classed as functional, cell-based. In a few lines: (§3)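 Sf9 or CHO cells were seeded in chamber slides the day before treatment and exposed to compound for 48 h. They were then PBS-washed, fixed in ice-cold methanol for 10 min on ice, and rinsed with acetone. After rehydration in PBS, cells were stained with 2 µM DAPI for 30 min. Nuclei were examined by fluorescence microscopy (×40) for chromatin condensation or fragmentation.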

For data set [10], the system named is CHO. Nature of the data set: Cytotoxicity against CHO cells assessed as chromatin condensation after 48 hrs by fluorescence microscopy. The data set is classed as cell-based, Cricetulus griseus. To be noted: chinese hamster. In a few lines:
as §3

For data set [11], the system named is Phaedon cochleariae. Description: Insecticidal activity against Phaedon cochleariae larvae in disk of Chinese cabbage leaf at 500 g/ha treated as spray. The data set is classed as functional, organism-based. In a few lines: as §2
The subject of data set [12] is Sf9. Nature of the data set: Cytotoxicity against Spodoptera frugiperda Sf9 cells assessed as chromatin condensation at 0.14 ppm after 48 hrs by fluorescence microscopy. The data set is classed as functional, cell-based. In a few lines:
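Sf9 cells seeded in 8-well slide chambers the day before, then exposed to compound for 48 h. After two PBS washes, cells were fixed in ice-cold methanol for 10 min on ice, given two short acetone washes, rehydrated in PBS and stained with Dapi (2 µM) for 30 min. Chromatin condensation/fragmentation scored by fluorescence microscopy with a x40 objective.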

Turning to `CN1OC(C)(C)C2=C(C1=O)C(c1cccc(Cl)c1)c1cc3c(cc1N2)OCO3` (centres undefined), the outcome in the data set on Phaedon cochleariae [1] was inactive. Also, the result in the data set with Spodoptera frugiperda [2] was Active.

For the molecule `O=C1OCC2=C1C(c1cc(C(F)(F)F)cc(Cl)c1F)c1cc3c(cc1N2)OCO3` (centres undefined), the outcome with Phaedon cochleariae [3] and in the data set on Spodoptera frugiperda [4] was Active.

Take `COc1cc(C2C3=C(COC3=O)Nc3cc4c(cc32)OCO4)cc(SC)c1OC` (centres undefined): the outcome with Spodoptera frugiperda [5] was inactive. The result in the data set with Phaedon cochleariae [6] was Active.

`COc1cc(OC)cc(C2C3=C(COC3=O)Nc3cc(OC)ccc32)c1` (centres undefined): the result in the data set with Phaedon cochleariae [3] and in the data set on Spodoptera frugiperda [7] was Active.

As for `COc1cc(C2C3=C(COC3=O)Nc3cc4c(cc32)OCO4)cc(O)c1OC` (centres undefined), the result in the data set on Spodoptera frugiperda [5] was inactive. In addition, the result in the data set with Phaedon cochleariae [6] was Active.

Take `CCOc1cccc(C2C3=C(COC3=O)Nc3cc4c(cc32)OCO4)c1` (centres undefined): the result in the data set with Phaedon cochleariae [6] and with Spodoptera frugiperda [4] was Active.

As for `COc1cc(OC)cc(C2C3=C(COC3=O)Nc3cc(OC(C)C)ccc32)c1` (centres undefined), the Activity entry in the data set on CHO [8] and with CHO [10] was “Toxic” each time. In addition, in the data set on Phaedon cochleariae [1], the result was inactive. Moreover, the result in the data set on Sf9 [9] and in the data set with Spodoptera frugiperda [2] was Active.

Take `COc1ccc2c(c1OC)OC1=C(C(=O)OC1)C2c1cc(Cl)cc(Cl)c1` (centres undefined): the outcome in the data set on Phaedon cochleariae [1] was inactive. Also, in the data set with Spodoptera frugiperda [2], the result was Active.

For `COc1cc(C2C3=C(COC3=O)Nc3cc4c(cc32)OCO4)ccc1Cl` (centres undefined), the outcome in the data set on Phaedon cochleariae [11] and in the data set with Spodoptera frugiperda [2] was Active.

Consider `O=C1OCC2=C1C(c1cc(Br)cs1)c1cc3c(cc1N2)OCO3` (centres undefined), for which the result with Phaedon cochleariae [1] was inactive. For the same molecule, the outcome in the data set on Spodoptera frugiperda [2] was Active.

For the molecule `COc1cc(C2C3=C(COC3=O)Nc3cc4c(cc32)OCO4)cc2c1OCO2` (centres undefined), the result in the data set on Spodoptera frugiperda [2] was Active.

For the molecule `COc1cc(C2C3=C(COC3=O)Nc3cc4c(cc32)OCO4)cc(Br)c1OC` (centres undefined), in the data set with Spodoptera frugiperda [5], the outcome was inactive. For the same molecule, the result in the data set with Phaedon cochleariae [6] was Active.

For the molecule `O=C1OCC2=C1C(c1cccc(C(F)(F)F)c1)c1cc3c(cc1N2)OCO3` (centres undefined), the result in the data set with Phaedon cochleariae [6] and in the data set on Spodoptera frugiperda [4] was Active.

For the molecule `CCOc1cc2c(cc1C)C(c1cc(OC)cc(OC)c1)C1=C(COC1=O)N2` (centres undefined), in the data set with Spodoptera frugiperda [5], the result was inactive. Moreover, the outcome with Phaedon cochleariae [6] was Active.

Consider `COc1ccc2c(c1)C(c1cc(OC)c(OC)c(OC)c1)C1=C(COC1=O)N2` (centres undefined), for which, in the data set on Spodoptera frugiperda [5], the outcome was inactive. The outcome in the data set on Phaedon cochleariae [3] was Active.

As to `COc1cc(C2C3=C(COC3=O)Nc3cc4c(cc32)OCO4)cc(OC)c1OC` (centres undefined), the outcome in the data set with Spodoptera frugiperda [5] was inactive. Further, the result in the data set with Phaedon cochleariae [3] was Active.

Turning to `COc1c(Cl)cc(C2C3=C(COC3=O)Nc3cc4c(cc32)OCO4)cc1Cl` (centres undefined), the outcome with Phaedon cochleariae [6] and with Spodoptera frugiperda [4] was Active.

For `COc1cc(C2C3=C(COC3=O)Nc3cc4c(cc32)OC(F)(F)O4)cc(OC)c1OC` (centres undefined), the result in the data set with Spodoptera frugiperda [5] was inactive. In the data set on Phaedon cochleariae [6], the result was Active.

Regarding `N#Cc1cccc(C2C3=C(COC3=O)Nc3cc4c(cc32)OCO4)c1` (centres undefined), the outcome with Phaedon cochleariae [1] was inactive. Also, the outcome with Spodoptera frugiperda [2] was Active.

`COc1ccc(C2C3=C(COC3=O)Nc3cc4c(cc32)OCO4)cn1` (centres undefined): the result with Phaedon cochleariae [11] and in the data set with Spodoptera frugiperda [2] was Active.

Take `O=C1OCC2=C1C(c1cc(Br)c3c(c1)OCO3)c1cc3c(cc1N2)OCO3` (centres undefined): the result with Phaedon cochleariae [6] and in the data set on Spodoptera frugiperda [2] was Active.

On to `COc1ccc(C2C3=C(COC3=O)Nc3cc4c(cc32)OCO4)cc1OC` (centres undefined), for which the result in the data set with Spodoptera frugiperda [5] and in the data set on Phaedon cochleariae [1] was inactive. In addition, the Activity result in the data set on CHO [8] and in the data set on CHO [10] was “Toxic” each time. The outcome with Sf9 [9] was Active.

For the molecule `COc1cc(OC)cc(C2C3=C(COC3=O)Nc3cc(OC)c(C)cc32)c1` (centres undefined), the result in the data set on Phaedon cochleariae [3] and in the data set with Spodoptera frugiperda [2] was Active.

On to `O=C1OCC2=C1C(c1cccc(OC(F)(F)C(F)F)c1)c1cc3c(cc1N2)OCO3` (centres undefined), for which the result in the data set with Phaedon cochleariae [6] and in the data set on Spodoptera frugiperda [4] was Active.

For the molecule `COc1cc(C2C3=C(COC3=O)Cc3cc4c(cc32)OCO4)cc(OC)c1OC` (centres undefined), the result with Spodoptera frugiperda [5] was inactive. Besides, the outcome with Phaedon cochleariae [6] was Active.

For the molecule `CC(C)Oc1cccc(C2C3=C(COC3=O)Nc3cc4c(cc32)OCO4)c1` (centres undefined), in the data set on Phaedon cochleariae [1], the result was inactive. The outcome in the data set on Spodoptera frugiperda [2] was Active.

For `COc1cc(OC)cc(C2C3=C(COC3=O)Nc3c2ccc(C)c3C)c1` (centres undefined), the outcome in the data set on Phaedon cochleariae [6] and with Spodoptera frugiperda [4] was Active.

On to `COc1cc(OC)cc(C2C3=C(COC3=O)Nc3cc(OC)cc(OC)c32)c1` (centres undefined), for which the result in the data set with Phaedon cochleariae [6] and in the data set on Spodoptera frugiperda [2] was Active.

For the molecule `Cc1cc(C)cc(C2C3=C(COC3=O)Nc3cc4c(cc32)OCO4)c1` (centres undefined), the result in the data set with Phaedon cochleariae [6] was Active.

Regarding `COc1cc(OC)cc(C2C3=C(Nc4cc5c(cc42)OCO5)C(C)OC3=O)c1` (centres undefined), the outcome in the data set on Phaedon cochleariae [6] and with Spodoptera frugiperda [2] was Active.

Consider `O=C1OCC2=C1C(c1cccc(OC(F)(F)F)c1)c1cc3c(cc1N2)OCO3` (centres undefined), for which the outcome in the data set on Phaedon cochleariae [6] was Active.

With `CC1CC2=C(C(=O)O1)C(c1cccc(Cl)c1)c1cc3c(cc1N2)OCO3` (centres undefined), the outcome in the data set with Phaedon cochleariae [6] and in the data set on Spodoptera frugiperda [4] was Active.

Consider `COc1cc(OC)cc(C2C3=C(COC3=O)Nc3ccc(OC)cc32)c1` (centres undefined), for which the result in the data set with Phaedon cochleariae [3] and in the data set with Spodoptera frugiperda [4] was Active.

As to `O=C1OCC2=C1C(c1cccc(F)c1)c1cc3c(cc1N2)OCO3` (centres undefined), the result in the data set with Phaedon cochleariae [6] was Active.

For `O=C1OCC2=C1C(c1cncc(-c3ccc(F)cc3)c1)c1cc3c(cc1N2)OCO3` (centres undefined), the result with Phaedon cochleariae [6] and with Spodoptera frugiperda [2] was Active.

Turning to `O=C1OCC2=C1C(c1cc(Cl)cc(Cl)c1)c1cc3c(cc1N2)OCO3` (centres undefined), in the data set with Phaedon cochleariae [6], the result was Active.

Regarding `O=C1CCC2=C1C(c1cccc(Cl)c1)c1cc3c(cc1N2)OCO3` (centres undefined), the outcome with Spodoptera frugiperda [5] and in the data set with Phaedon cochleariae [1] was inactive. The Activity entry in the data set on CHO [8] and in the data set on CHO [10] was “Toxic” each time. In addition, the outcome in the data set on Sf9 [9] was Active.

As for `O=C1OCC2=C1C(c1cc(F)c(F)c(F)c1)c1cc3c(cc1N2)OCO3` (centres undefined), the outcome in the data set on Phaedon cochleariae [1] was inactive. Besides, the outcome in the data set on Spodoptera frugiperda [2] was Active.

Regarding `COc1cc(OC)cc(C2C3=C(CC(C)OC3=O)Nc3cc4c(cc32)OCO4)c1` (centres undefined), the outcome in the data set with Phaedon cochleariae [11] and in the data set on Spodoptera frugiperda [2] was Active.

In the case of `COc1cc(OC)cc([C@H]2C3=C(COC3=O)Nc3cc(OC)ccc32)c1`, the outcome in the data set with Sf9 [12] was Active.

On to `COc1cc(OC)cc(C2C3=C(COC3=O)Nc3c(OC)cc(C)cc32)c1` (centres undefined), for which the result in the data set on Phaedon cochleariae [3] and with Spodoptera frugiperda [2] was Active.

Regarding `O=C1OCC2=C1C(c1cc(F)cc(F)c1)c1cc3c(cc1N2)OCO3` (centres undefined), the outcome with Phaedon cochleariae [6] was Active.

`COc1ccc2c(c1)OC1=C(C(=O)OC1)C2c1cc(Cl)cc(Cl)c1` (centres undefined): in the data set with Phaedon cochleariae [1], the outcome was inactive. Besides, in the data set on Spodoptera frugiperda [2], the outcome was Active.

With `O=C1OCC2=C1C(c1cccc(Br)c1)c1cc3c(cc1N2)OCO3` (centres undefined), in the data set with Phaedon cochleariae [6], the result was Active.
